Data as given in ChEMBL document CHEMBL4017549, “Structural Basis of Inhibition of ERα-Coactivator Interaction by High-Affinity N-Terminus Isoaspartic Acid Tethered Helical Peptides” (J Med Chem, 2017).
The source made the active and inactive calls. No cut-off for these calls is given here.

Columns and labels:
Estrogen receptor beta = Estrogen receptor beta (Homo sapiens, UniProt Q92731); experiment: Binding affinity to recombinant human GFP-fused ERbeta LBD (259 to 498 residues) expressed in Escherichia coli BL21(DE3) after 40 mins in presence of 17beta-estradiol by fluorescence polarization assay
Procedure, shortened: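 FITC-labelled peptide at 10 nM final, titrated with increasing purified LBD (ERβ LBD carrying C334S, C369S, C481S) in 20 mM Tris-HCl pH 8.0, 150 mM NaCl, 5% glycerol, 1 mM TCEP with 10 μM 17β-estradiol. Incubated 40 min in the dark, polarization read at 298 K (ex 480/em 535 nm). KD from nonlinear regression of polarization versus protein concentration.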

[1] = molecular target: T1, Estrogen receptor (Homo sapiens) (UniProt P03372); experiment: Binding affinity to recombinant human GFP-fused ERalpha LBD (301 to 553 residues) expressed in Escherichia coli BL21(DE3) in presence of 17beta-estradiol by ITC
T1 sequence (whole entry): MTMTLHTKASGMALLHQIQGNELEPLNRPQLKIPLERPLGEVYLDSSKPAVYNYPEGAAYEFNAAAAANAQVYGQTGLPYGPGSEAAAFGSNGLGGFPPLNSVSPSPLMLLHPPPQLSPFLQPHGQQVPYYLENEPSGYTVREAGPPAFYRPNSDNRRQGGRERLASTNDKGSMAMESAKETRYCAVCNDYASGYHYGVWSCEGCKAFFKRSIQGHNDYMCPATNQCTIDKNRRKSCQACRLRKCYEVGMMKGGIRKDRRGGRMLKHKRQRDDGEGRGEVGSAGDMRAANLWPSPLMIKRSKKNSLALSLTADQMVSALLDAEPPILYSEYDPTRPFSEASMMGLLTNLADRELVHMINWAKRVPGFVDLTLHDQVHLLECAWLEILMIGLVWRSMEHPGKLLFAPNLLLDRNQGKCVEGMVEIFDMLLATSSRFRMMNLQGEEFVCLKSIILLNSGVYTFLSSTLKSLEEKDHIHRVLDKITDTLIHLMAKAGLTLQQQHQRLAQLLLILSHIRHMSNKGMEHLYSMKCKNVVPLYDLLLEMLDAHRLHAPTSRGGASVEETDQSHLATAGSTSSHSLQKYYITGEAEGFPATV
Procedure, shortened: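 ITC at 25 °C. 2 μL injections of 50 μM peptide into 5 μM ERα LBD in 50 mM Tris pH 8.0, 150 mM NaCl, 1 mM TCEP, 0.1 mM 17β-estradiol. Binding isotherm fitted for affinity.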

Homo sapiens = organism: Homo sapiens; experiment: Selectivity ratio of Kd for recombinant human ERbeta LBD (259 to 498 residues) to Kd for recombinant human ERalpha LBD (301 to 553 residues)
Procedure, shortened: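 Ratio of KD values, each from fluorescence polarization of 10 nM FITC-peptide titrated with the respective LBD after 40 min in the dark at 298 K, with the matching ligand in buffer (10 μM 17β-estradiol, progesterone or vitamin D3).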

[2] = Drug uptake in human MCF7 cells assessed per million cells at 5 uM after 3 hrs by FACS analysis; format: ADME, cell-based; conditions: mcf7, 3 h
Procedure, shortened: (§1)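 Adherent cells seeded overnight, then exposed to 5 μM FITC-labelled peptide or DMSO in FBS-free medium, 3 h, 37 °C. After PBS washes (three), about 10000 cells per sample analysed by flow cytometry; mean cellular fluorescence intensity calculated. More than two independent experiments, SEM.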

[3] = molecular target: T1, Estrogen receptor (Homo sapiens); experiment: Binding affinity to recombinant human GFP-fused ERalpha LBD (301 to 553 residues) expressed in Escherichia coli BL21(DE3) in presence of ERalpha inhibitor 4-hydroxytamoxifen by ITC
Procedure, shortened: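 ITC at 25 °C. 50 μM peptide injected in 2 μL steps into 5 μM ERα LBD in 50 mM Tris pH 8.0, 150 mM NaCl, 1 mM TCEP containing 0.1 mM 4-hydroxytamoxifen instead of estradiol. Isotherm fitted.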

[4] = Drug uptake in human U2OS cells assessed per million cells at 5 uM after 3 hrs by FACS analysis; format: ADME, cell-based; procedure, shortened: as §1

Estrogen receptor beta, sequence (Q92731 whole entry, the tested form may be a part): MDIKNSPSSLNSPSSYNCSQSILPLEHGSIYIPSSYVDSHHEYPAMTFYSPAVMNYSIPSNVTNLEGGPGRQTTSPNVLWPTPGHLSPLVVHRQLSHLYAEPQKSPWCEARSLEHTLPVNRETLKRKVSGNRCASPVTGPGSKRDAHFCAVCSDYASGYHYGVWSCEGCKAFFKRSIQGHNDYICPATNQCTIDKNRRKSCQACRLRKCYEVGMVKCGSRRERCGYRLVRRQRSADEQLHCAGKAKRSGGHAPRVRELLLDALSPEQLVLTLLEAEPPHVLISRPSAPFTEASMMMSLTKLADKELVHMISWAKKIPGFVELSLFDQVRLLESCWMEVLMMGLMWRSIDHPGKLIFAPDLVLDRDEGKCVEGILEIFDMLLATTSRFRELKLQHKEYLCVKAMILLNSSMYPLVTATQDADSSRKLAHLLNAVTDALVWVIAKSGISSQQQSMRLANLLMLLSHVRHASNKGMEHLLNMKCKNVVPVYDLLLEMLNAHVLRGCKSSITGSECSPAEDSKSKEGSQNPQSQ

## CC[C@H](C)[C@@H]1NC(=O)C[C@H](NC(=O)[C@H](CCCNC(=N)N)NC(=O)CCNC(=S)Nc2ccc3c(c2)C(=O)OC32c3ccc(O)cc3Oc3cc(O)ccc32)C(=O)NCC(C(=O)N[C@@H](CCCNC(=N)N)C(=O)NC(CC(C)(C)C)C(=O)NC(CC(C)(C)C)C(=O)N[C@@H](CCC(N)=O)C(N)=O)NC(=O)C(CC(C)(C)C)NC1=O (stereo partly specified)
Estrogen receptor beta
  Kd: 0.297 µM
[1]
  Activity: Active
Homo sapiens
  Selectivity ratio: 4.4
[2]
  Drug uptake: Active
[3]
  Activity: inactive
[4]
  Drug uptake: Active
